# High-throughput results as filed in PubChem BioAssay.
# Sampled rows, rich in hits. Any-hit rate of the full collection: about 2.7%.
# PAFAH1B3 inh: PAFAH1B3 (human) inhibition; Q15102; recombinant PAFAH1B3, FP-rhodamine probe, fluorescence polarization; inhibition, % at 3.39 µM; 0.28% of 340,000 active;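 active means inhibition above the screen-wide average of all tested compounds plus 3 SD, cut at about 25% in these data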
# RBBP9 inh: blocks human serine hydrolase RBBP9 | O75884 | recombinant RBBP9, FP-Rh probe fluorescence polarization | inhibition, % at 7.94 µM | 0.2% of 220,000 active | AID 1515;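 active means inhibition above the campaign mean of all tested compounds plus 3 SD, cut at about 14% in these data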
# Target sequence (O75884 whole entry, looked up): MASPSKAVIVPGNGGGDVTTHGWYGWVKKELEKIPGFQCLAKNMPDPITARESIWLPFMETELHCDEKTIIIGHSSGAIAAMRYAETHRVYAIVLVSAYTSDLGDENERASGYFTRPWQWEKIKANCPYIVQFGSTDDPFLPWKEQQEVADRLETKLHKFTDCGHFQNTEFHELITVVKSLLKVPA
#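 Assay system: recombinant human RBBP9; Reagent: Serine-hydrolase probe FP-Rh, 375 nM pre-mixing; Doses: 7.94 µM single dose, 0.794% DMSO; Incubation: 30 min then 45 min, 25 °C; Detection: fluorescence polarization (mP), excitation 525 nm, emission 598 nm; Evaluation: percent inhibition from mP, scaled between DMSO and no-protein wells.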
# PAFAH2 inh: PAFAH2 (human) inhibition; Q99487; recombinant PAFAH2, FP-rhodamine activity probe, fluorescence polarization; inhibition, % at 3.39 µM; 0.99% of 340,000 active;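 active means inhibition above the mean over all tested compounds plus 3 SD, cut at about 30% in these data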;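 further: inhibitors block probe labeling of enzyme so polarization drops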
# pPAFAH inh: inhibitors of human plasma PAF acetylhydrolase (pPAFAH); Q13093; recombinant pPAFAH, FP-rhodamine probe fluorescence polarization; inhibition, % at 3.39 µM; 1.5% of 330,000 active; AID 463082;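 active means inhibition above the mean inhibition across the screen plus 3 SD, cut at about 25% in these data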;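 further: inhibitors block binding of the rhodamine activity-based probe so polarization drops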
# PAFAH1B2 FP inh: blocks human PAF acetylhydrolase 1b catalytic subunit 2; recombinant PAFAH1B2, FP-rhodamine activity probe, fluorescence polarization; 1.2% of 340,000 active; AID 492953; inhibition, % at 3.39 µM; P68402;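 active means inhibition above the mean of all tested compounds plus 3 SD, cut at about 24% in these data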
# Target sequence (P68402 whole entry, looked up): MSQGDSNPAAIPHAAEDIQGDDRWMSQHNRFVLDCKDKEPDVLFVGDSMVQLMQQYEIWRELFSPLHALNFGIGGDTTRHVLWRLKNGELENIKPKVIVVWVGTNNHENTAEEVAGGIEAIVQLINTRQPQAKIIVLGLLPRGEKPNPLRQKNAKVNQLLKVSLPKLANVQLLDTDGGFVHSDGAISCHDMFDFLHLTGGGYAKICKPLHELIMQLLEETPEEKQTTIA
# Hits are given with their value; n = inactive; x = no result given.
SMILES,PAFAH1B3 inh,RBBP9 inh,PAFAH2 inh,pPAFAH inh,PAFAH1B2 FP inh
CCN(CC)S(=O)(=O)c1cc(C(=O)OCC(=O)Nc2c(F)cccc2F)ccc1F,n,n,n,32.5,n
Cc1oc2c(cc(NS(=O)(=O)c3ccc(F)cc3)c3ccccc32)c1C(=O)O,n,x,n,n,n
CCOc1ccc(NC(=O)CN(C)C(=O)CN2C(=O)NC3(CCCC3)C2=O)cc1OCC,n,x,n,26,n
CCc1ccc(C(C)NC(=O)c2ccncc2)cc1 (stereo unspecified),n,x,n,n,n
COc1ccccc1CNC(=O)C1CC2Cn3c(nc4cc(Cl)c(Cl)cc43)C2N1C (stereo unspecified),n,x,n,n,n
CCOc1cccc(CNc2ccc(O)cc2)c1OCc1ccc(Cl)cc1Cl,n,n,n,31,n
N#CC(C(=O)C12CC3CC(CC(C3)C1)C2)c1nc2ccccc2[nH]1 (stereo unspecified),n,n,31.2,n,n
COC(=O)CCCC(=O)N1CCCC(CNS(=O)(=O)c2ccc(OC)cc2)C1 (stereo unspecified),n,n,n,n,n
CC1(OC(=O)c2ccc(Cl)nc2)C(=O)C=C2C=C(C3CC3)OC=C2C1=O (stereo unspecified),x,x,x,44,x
CCNC(=S)NNC(=O)c1cc(-c2ccc(OC)cc2)nc2ccccc12,n,n,n,n,27.7
O=[N+]([O-])c1cc(S(=O)(=O)N2CCCCCC2)ccc1F,n,n,n,n,29.2
CCN(c1cccc(C)c1)S(=O)(=O)c1c(C)[nH]c(C)c1C(=O)N1CCCCC1,n,x,n,n,n
COC(=O)c1sccc1NC(=O)CSc1ccccc1N,n,n,n,n,n
COc1ccc(CC(=O)Oc2ccc(F)cc2)cc1,n,x,n,n,n
COc1ccccc1-n1c(SCC(=O)NC(C)(C)C)nc(O)cc1=O,n,n,n,n,n
Cc1ccc(Sc2ccc(/C=C3/C(=O)NN(c4ccccc4)C3=O)o2)cc1,n,n,n,n,36
Cc1ccc(S(=O)(=O)N2CCC(=O)N(C(COCc3ccc(Cl)cc3)Cc3ccccc3)CC2)cc1 (stereo unspecified),n,n,n,n,25
COC/C=C/C1=CC2=CC(=O)C(C)(O)C(=O)C2=CO1 (stereo unspecified),x,x,x,48.1,x
Cc1cccc(-n2c(SCC(=O)Nc3ncc(Cl)cc3Cl)nc3ccccc32)c1,n,n,n,n,n
O=C(O)CCCC(=O)N1CCN(c2nc(-c3ccccc3Cl)c3cc(Br)ccc3n2)CC1,n,x,n,28,n
COc1ccc(NS(=O)(=O)c2cccc(NC(=O)COc3ccccc3[N+](=O)[O-])c2)cc1,n,x,n,n,n
COC(=O)CCCC1=CC2=CC(=O)C(C)(OC(=O)c3ccc(Cl)nc3)C(=O)C2=CO1 (stereo unspecified),x,x,x,36.0,x
N#Cc1c(N)nc2c3c(sc(=N)c2c1N)NC(=O)CC3c1ccccc1 (stereo unspecified),n,n,n,28,n
CCCC(C)NC(=O)CN1C(=O)NC2(CCc3ccccc32)C1=O (stereo unspecified),n,x,n,n,n
COc1cccc(CNC(=O)CCC2CCCN(C(=O)C3CCOCC3)C2)c1 (stereo unspecified),n,n,n,n,n
SMILES,PAFAH1B3 inh,RBBP9 inh,PAFAH2 inh,pPAFAH inh,PAFAH1B2 FP inh
O=S(=O)(c1ccc2c(c1)OCCO2)N1CCC(O)(c2ccc(Cl)cc2)CC1,n,n,n,n,n
O=C(c1ccccc1)N1CCN(C(=O)c2nn3c(C(F)(F)F)cc(-c4ccco4)nc3c2Br)CC1,n,x,n,34,n
c1ccc(Nc2nc(-c3ccccn3)cs2)cc1,n,n,n,n,n
COc1cc(C(Nc2ccc(S(=O)(=O)N3CCC(C)CC3)cc2)C(=O)NCC2CCCO2)cc(OC)c1OC (stereo unspecified),n,n,n,n,25
CCc1ccc(NC(=O)COC(=O)CCC2CCCC2)cc1,n,x,n,n,n
CN(C)S(=O)(=O)c1cccc(C(=O)Nc2cc(S(=O)(=O)N3CCOCC3)ccc2N2CCCC2)c1,n,x,n,x,n
Cc1nc2ccccc2n2c(O)c(CC(=O)O)cc12,n,n,n,26.7,n
N#CCC(=O)Nc1ccc(C(=O)OCC(=O)Nc2ccc3ccccc3c2)cc1,n,x,n,33,n
COc1ccc(N2CCN(C(=O)c3oc4c(c3C)C(=O)CCC4)CC2)cc1,n,x,n,n,n
COc1ccc(-c2cc(=O)c3c(O)cc(O)cc3o2)cc1,n,x,n,n,n
[O-][n+]1onc2c1CCC(=N/O)/C2=N\Nc1ccccc1,x,n,x,40.9,x
CC(C)(C)c1ccc(OCCCC(=O)NNC(=O)c2ccccc2O)cc1,n,x,n,28,27
NNC(=O)c1oc2nc(-c3cccs3)cc(-c3ccco3)c2c1N,n,x,n,31.9,n
CCOCC(=O)Nc1ccc(C)c(Cl)c1,n,n,n,n,n
CCN1CCN(S(=O)(=O)c2ccc(Cl)c(C(=O)NC3CCCCC3)c2)CC1,n,x,n,n,28
O=C(O)c1cccc(S(=O)(=O)N(Cc2ccccc2)c2cccc(C(F)(F)F)c2)c1,n,x,n,28,n
N#C/C(=C\c1ccc(O)c(O)c1)C(=O)NCCCc1ccccc1,n,n,n,27,38
C=CCNC(=O)COC(=O)C1CCN(S(=O)(=O)c2ccc3c(c2)OCCO3)CC1,n,x,n,n,n
Cc1oc(-c2ccccc2F)nc1CSCC(=O)NC1CCC(C)CC1 (stereo unspecified),n,x,n,n,n
CN(Cc1ccncn1)C(=O)CC1C(=O)NCCN1Cc1cccc(Oc2ccccc2)c1 (stereo unspecified),n,n,n,n,n
COc1cccc(OC)c1C(=O)OCC(=O)NCC(C)C,n,n,n,n,n
O=C1NN(c2ccccc2)C(=O)/C1=C/c1ccc(Sc2ccc(Cl)cc2)o1,n,n,n,n,29
CCOC(=O)N1C=CC=C[C@@H]2[C@@H](N3C(=O)c4ccccc4C3=O)C(=O)N21,n,n,n,n,n
C[C@H](CO)N1C[C@H](C)[C@@H](CN(C)C(=O)NC2CCCCC2)Oc2ccc(NC(=O)CCC(F)(F)F)cc2C1=O,n,x,n,n,n
CN1CCN(Cc2c(O)ccc3occ(C(=O)c4ccccc4)c23)CC1,n,n,n,n,n
SMILES,PAFAH1B3 inh,RBBP9 inh,PAFAH2 inh,pPAFAH inh,PAFAH1B2 FP inh
CCC(CO)Nc1nc2ccc(Cl)cc2c2ccccc12 (stereo unspecified),n,n,n,27.3,n
CCN(CC)S(=O)(=O)c1ccc(C(=O)NNC(=O)C2CCN(S(=O)(=O)c3ccc(Cl)cc3)CC2)cc1,n,n,n,n,36
COc1ccc(OC)c(Nc2nc(-c3sc(NC(=O)C(C)(C)C)nc3C)cs2)c1,n,n,n,30.5,n
COc1cccc(C(=O)OCC(=O)c2ccc(Br)s2)c1,n,x,46,n,n
O=C(COC(=O)C1(c2ccccc2F)CCCC1)NCc1cccs1,n,n,n,n,n
COc1cc2c(cc1OC)CN(C(=O)c1ccc(Cl)c(S(=O)(=O)N3CCCC3)c1)CC2,n,x,n,n,n
CC(C)(O[C@@H]1O[C@H](CO)[C@@H](O)[C@H](O)[C@H]1O)[C@H]1Cc2cc3ccc(=O)oc3cc2O1,n,n,n,n,n
Cc1ccnc(NS(=O)(=O)c2ccc(NC(=O)Cc3cccs3)cc2)n1,n,n,n,34,n
CC1C/C(=C/c2ccco2)C(=O)/C(=C/c2ccco2)C1 (stereo unspecified),x,n,x,48,x
NC(=Nc1ccc(N)cc1)C(N)=Nc1ccc(N)cc1,n,n,n,n,n
Cc1ccc(C(=O)OCC(=O)NCCC2=CCCCC2)cc1N,n,n,n,n,n
CCOC(=O)/C(C#N)=C(\N)C(C)C(=O)Nc1ccccn1 (stereo unspecified),n,n,n,n,n
